Test results: ChEMBL document CHEMBL2021916, “Aflaquinolones A-G: secondary metabolites from marine and fungicolous isolates of Aspergillus spp” (J Nat Prod, 2012)

Experiments:
[1] = test system: B16-F10; assay: Cytotoxicity against mouse B16F10 cells after 48 hrs by EZ-CyTox enhanced cell viability assay; type: functional, cell-based; conditions: B16-F10, 48 h
Summary of the method: (§1)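 Seeding densities: K562 3 × 10⁴, B16F10 3 × 10³, HL-60 1 × 10⁵, MDA-MB-231 5 × 10³ and Hep3B 5 × 10³ cells per well. Cells were exposed for 48 h to test compounds supplied as DMSO solutions. Viability was read with the EZ-CyTox enhanced cell viability kit as absorbance at 450 nm.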

[2] = test system: K562; assay: Cytotoxicity against human K562 cells after 48 hrs by EZ-CyTox enhanced cell viability assay; type: functional, cell-based; conditions: K562, 48 h; summary of the method: as §1
[3] = test system: HL-60; assay: Cytotoxicity against human HL60 cells after 48 hrs by EZ-CyTox enhanced cell viability assay; type: functional, cell-based; conditions: HL-60, 48 h; summary of the method: as §1
[4] = Cytotoxicity against human Hep3B cells after 48 hrs by EZ-CyTox enhanced cell viability assay; type: functional, cell-based, Hep 3B2; summary of the method: as §1
[5] = test system: MDA-MB-231; assay: Cytotoxicity against human MDA-MB-231 cells after 48 hrs by EZ-CyTox enhanced cell viability assay; type: functional, cell-based; conditions: MDA-MB-231, 48 h; summary of the method: as §1

Measured: IC50

CO[C@@H]1C(=O)Nc2ccc(/C=C/[C@]3(C)CCC(=O)[C@@H](C)C3)c(O)c2[C@@]1(O)c1ccccc1 [AFLAQUINOLONE A]
> 80 µM: all assays above

CO[C@@H]1C(=O)Nc2ccc(/C=C/[C@]3(C)CC[C@@H](O)[C@@H](C)C3)c(O)c2[C@@]1(O)c1ccccc1 [AFLAQUINOLONE B]
> 80 µM: all assays above

CO[C@@H]1C(=O)Nc2ccc(/C=C/[C@@]3(C)CCC(=O)[C@H](C)C3)c(O)c2[C@@]1(O)c1ccccc1 [AFLAQUINOLONE C]
> 80 µM: all assays above

CO[C@@H]1C(=O)Nc2cccc(O)c2[C@@]1(O)c1ccccc1 [AFLAQUINOLONE E]
> 80 µM: all assays above

O=C1Nc2ccccc2[C@@](O)(c2ccccc2)[C@@H]1O [AFLAQUINOLONE F]
> 80 µM: all assays above

O=C1Nc2ccccc2[C@@](O)(c2ccccc2)[C@H]1O [AFLAQUINOLONE G]
> 80 µM: all assays above
